The values that follow come from ChEMBL document CHEMBL2429736, “Calix[4]arene methylenebisphosphonic acids as inhibitors of protein tyrosine phosphatase 1B” (Bioorg Med Chem Lett, 2013).

In assay [1] the target is T1, Tyrosine-protein phosphatase non-receptor type 2 (Homo sapiens, UniProt P17706).
T1 sequence (P17706 whole entry): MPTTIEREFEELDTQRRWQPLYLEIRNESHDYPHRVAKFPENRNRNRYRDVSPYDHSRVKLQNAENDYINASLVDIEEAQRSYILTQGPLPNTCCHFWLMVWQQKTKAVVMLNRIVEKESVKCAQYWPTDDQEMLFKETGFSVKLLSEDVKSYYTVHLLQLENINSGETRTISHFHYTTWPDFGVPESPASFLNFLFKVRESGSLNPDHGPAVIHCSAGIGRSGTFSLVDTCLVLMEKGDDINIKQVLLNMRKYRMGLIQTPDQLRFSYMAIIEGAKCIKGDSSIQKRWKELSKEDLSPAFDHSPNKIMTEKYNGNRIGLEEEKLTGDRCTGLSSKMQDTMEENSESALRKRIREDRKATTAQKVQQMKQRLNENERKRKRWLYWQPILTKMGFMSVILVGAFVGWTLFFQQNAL
Description: Inhibition of TCPTP (unknown origin) assessed as p-nitrophenyl phosphate conversion to p-nitrophenol after 10 mins by spectrophotometric analysis. Summed up: (§1)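 p-Nitrophenyl phosphate substrate at 2 mM for TC-PTP and LAR, 1 mM for PTPbeta, 5 mM for CD45, 7 mM for SHP2. p-Nitrophenol release followed. IC50 read from dose-dependent curve as the concentration giving 50% activity after 10 min incubation.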

For assay [2], the target named is Receptor-type tyrosine-protein phosphatase F (Homo sapiens, UniProt P10586). The experiment in a line: Inhibition of LAR (unknown origin) assessed as p-nitrophenyl phosphate conversion to p-nitrophenol after 10 mins by spectrophotometric analysis. In outline:
as §1

Assay [3] deals with T2, Tyrosine-protein phosphatase non-receptor type 11 (Homo sapiens, UniProt Q06124).
T2 sequence (Q06124 whole entry): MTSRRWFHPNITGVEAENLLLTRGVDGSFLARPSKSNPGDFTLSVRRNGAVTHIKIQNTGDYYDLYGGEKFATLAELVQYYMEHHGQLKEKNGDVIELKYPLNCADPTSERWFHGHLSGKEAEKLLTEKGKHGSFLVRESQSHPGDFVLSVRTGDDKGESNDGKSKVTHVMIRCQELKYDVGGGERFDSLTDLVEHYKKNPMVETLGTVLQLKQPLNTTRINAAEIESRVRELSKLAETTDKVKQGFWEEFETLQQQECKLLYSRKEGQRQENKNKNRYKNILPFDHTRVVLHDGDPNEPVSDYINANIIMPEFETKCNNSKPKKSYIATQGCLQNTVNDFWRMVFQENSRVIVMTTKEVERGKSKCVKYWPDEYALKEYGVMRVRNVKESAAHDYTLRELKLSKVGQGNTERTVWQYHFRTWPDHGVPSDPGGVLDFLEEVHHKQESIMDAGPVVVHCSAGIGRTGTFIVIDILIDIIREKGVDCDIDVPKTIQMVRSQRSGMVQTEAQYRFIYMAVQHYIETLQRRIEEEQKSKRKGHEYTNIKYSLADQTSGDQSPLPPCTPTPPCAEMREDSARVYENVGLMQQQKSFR
The experiment in a line: Inhibition of SHP2 (unknown origin) assessed as p-nitrophenyl phosphate conversion to p-nitrophenol after 10 mins by spectrophotometric analysis. In outline:
as §1

In assay [4] the target is Receptor-type tyrosine-protein phosphatase beta (Homo sapiens, UniProt P23467). The experiment in a line: Inhibition of PTPbeta (unknown origin) assessed as p-nitrophenyl phosphate conversion to p-nitrophenol after 10 mins by spectrophotometric analysis. Summed up: as §1
Chain of Receptor-type tyrosine-protein phosphatase beta (P23467 whole entry): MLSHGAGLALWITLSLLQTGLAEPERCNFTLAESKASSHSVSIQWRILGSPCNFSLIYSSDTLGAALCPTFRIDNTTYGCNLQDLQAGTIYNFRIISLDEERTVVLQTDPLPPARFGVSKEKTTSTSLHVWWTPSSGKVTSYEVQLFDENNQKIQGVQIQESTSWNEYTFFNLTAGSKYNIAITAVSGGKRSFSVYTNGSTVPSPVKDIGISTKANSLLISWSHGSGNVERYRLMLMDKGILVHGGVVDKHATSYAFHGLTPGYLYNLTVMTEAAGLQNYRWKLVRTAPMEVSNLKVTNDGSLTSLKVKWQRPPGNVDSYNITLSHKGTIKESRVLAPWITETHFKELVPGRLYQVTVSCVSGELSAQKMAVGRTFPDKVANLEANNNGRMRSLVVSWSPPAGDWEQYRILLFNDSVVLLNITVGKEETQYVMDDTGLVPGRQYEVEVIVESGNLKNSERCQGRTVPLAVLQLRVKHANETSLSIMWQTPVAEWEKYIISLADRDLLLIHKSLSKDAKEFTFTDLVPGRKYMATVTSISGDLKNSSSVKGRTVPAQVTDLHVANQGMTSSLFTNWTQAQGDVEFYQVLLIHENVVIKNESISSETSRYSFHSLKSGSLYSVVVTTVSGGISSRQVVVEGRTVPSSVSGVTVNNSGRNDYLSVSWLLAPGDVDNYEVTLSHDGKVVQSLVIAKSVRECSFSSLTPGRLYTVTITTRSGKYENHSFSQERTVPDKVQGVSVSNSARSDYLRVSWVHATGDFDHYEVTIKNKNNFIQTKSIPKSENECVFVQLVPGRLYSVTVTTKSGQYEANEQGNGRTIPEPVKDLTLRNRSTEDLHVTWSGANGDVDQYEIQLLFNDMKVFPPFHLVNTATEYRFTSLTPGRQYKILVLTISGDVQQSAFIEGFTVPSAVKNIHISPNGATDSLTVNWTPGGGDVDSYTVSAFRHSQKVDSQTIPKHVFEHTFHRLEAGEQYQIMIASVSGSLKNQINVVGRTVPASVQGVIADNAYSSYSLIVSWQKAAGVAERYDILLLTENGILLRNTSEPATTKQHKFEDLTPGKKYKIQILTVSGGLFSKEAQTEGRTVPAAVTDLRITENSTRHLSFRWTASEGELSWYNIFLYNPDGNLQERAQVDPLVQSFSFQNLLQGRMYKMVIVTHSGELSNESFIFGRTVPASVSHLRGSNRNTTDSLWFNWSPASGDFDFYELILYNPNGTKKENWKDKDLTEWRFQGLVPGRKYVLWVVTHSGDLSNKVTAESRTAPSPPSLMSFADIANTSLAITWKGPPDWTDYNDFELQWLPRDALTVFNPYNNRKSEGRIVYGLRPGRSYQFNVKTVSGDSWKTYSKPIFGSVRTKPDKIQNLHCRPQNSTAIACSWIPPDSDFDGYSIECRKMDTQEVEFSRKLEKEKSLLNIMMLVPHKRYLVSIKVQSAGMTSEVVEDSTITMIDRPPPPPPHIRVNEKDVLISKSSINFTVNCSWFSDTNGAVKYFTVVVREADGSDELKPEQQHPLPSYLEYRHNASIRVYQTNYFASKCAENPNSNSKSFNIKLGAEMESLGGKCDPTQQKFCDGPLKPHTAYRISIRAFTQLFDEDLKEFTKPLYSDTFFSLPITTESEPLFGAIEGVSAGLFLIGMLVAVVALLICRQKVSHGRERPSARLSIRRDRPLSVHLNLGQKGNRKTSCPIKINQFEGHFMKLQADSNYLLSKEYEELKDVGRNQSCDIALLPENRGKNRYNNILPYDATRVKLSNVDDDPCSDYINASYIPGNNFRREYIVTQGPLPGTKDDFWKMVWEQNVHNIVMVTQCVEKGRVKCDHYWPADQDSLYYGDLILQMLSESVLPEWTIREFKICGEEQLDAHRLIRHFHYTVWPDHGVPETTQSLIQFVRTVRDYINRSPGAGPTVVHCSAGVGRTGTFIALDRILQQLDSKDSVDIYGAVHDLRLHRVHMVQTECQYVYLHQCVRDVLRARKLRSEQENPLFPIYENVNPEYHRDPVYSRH
Assay [5] has as its target T3, Tyrosine-protein phosphatase non-receptor type 1 (Homo sapiens, UniProt P18031).
T3 sequence (P18031 whole entry): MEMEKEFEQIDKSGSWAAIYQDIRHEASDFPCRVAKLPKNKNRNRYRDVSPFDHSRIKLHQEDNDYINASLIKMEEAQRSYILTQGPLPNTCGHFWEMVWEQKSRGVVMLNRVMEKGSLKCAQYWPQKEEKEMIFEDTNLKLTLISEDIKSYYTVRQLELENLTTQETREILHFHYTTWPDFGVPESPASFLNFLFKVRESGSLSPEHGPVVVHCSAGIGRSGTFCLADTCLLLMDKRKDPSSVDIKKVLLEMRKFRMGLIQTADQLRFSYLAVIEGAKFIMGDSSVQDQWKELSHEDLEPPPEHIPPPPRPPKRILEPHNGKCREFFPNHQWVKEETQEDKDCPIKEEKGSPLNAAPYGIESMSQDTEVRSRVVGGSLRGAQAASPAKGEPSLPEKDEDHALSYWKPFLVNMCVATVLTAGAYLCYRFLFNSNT
Description: Inhibition of recombinant full length PTP1B (unknown origin) assessed as p-nitrophenyl phosphate conversion to p-nitrophenol after 10 mins by spectrophotometric analysis. In outline: (§2)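 Recombinant full-length PTP1B (5 nM final) in 50 mM Bis-Tris pH 7.2, 100 mM NaCl, 1 mM DTT, 2 mM EDTA, 1 vol % DMSO, 2 mM p-nitrophenyl phosphate plus inhibitor. Mixture preincubated 5 min at 37 C, started by adding enzyme. p-Nitrophenol release followed. IC50 taken from dose-response curve as 50% activity loss after 10 min.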

For assay [6], the target named is T3, Tyrosine-protein phosphatase non-receptor type 1. The experiment in a line: Inhibition of recombinant truncated PTP1B (unknown origin) using pTyr1146 as substrate assessed as inorganic phosphate level after 20 mins by spectrophotometric analysis. In outline: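 Truncated recombinant PTP1B (40 nM) with 0.075 mM pTyr1146 in 50 mM Bis-Tris pH 7.2, 1.1 mM DTT, 0.1 M NaCl, 1 mM EDTA. Reaction started with enzyme, run 20 min at 37 C, stopped with malachite green, held 10 min at 37 C. Phosphate read at 620 nm against standard curve, corrected for no-enzyme, no-substrate and inhibitor blanks.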

Assay [7] has as its target T4, Receptor-type tyrosine-protein phosphatase C (Homo sapiens, UniProt P08575).
T4 sequence (P08575 whole entry): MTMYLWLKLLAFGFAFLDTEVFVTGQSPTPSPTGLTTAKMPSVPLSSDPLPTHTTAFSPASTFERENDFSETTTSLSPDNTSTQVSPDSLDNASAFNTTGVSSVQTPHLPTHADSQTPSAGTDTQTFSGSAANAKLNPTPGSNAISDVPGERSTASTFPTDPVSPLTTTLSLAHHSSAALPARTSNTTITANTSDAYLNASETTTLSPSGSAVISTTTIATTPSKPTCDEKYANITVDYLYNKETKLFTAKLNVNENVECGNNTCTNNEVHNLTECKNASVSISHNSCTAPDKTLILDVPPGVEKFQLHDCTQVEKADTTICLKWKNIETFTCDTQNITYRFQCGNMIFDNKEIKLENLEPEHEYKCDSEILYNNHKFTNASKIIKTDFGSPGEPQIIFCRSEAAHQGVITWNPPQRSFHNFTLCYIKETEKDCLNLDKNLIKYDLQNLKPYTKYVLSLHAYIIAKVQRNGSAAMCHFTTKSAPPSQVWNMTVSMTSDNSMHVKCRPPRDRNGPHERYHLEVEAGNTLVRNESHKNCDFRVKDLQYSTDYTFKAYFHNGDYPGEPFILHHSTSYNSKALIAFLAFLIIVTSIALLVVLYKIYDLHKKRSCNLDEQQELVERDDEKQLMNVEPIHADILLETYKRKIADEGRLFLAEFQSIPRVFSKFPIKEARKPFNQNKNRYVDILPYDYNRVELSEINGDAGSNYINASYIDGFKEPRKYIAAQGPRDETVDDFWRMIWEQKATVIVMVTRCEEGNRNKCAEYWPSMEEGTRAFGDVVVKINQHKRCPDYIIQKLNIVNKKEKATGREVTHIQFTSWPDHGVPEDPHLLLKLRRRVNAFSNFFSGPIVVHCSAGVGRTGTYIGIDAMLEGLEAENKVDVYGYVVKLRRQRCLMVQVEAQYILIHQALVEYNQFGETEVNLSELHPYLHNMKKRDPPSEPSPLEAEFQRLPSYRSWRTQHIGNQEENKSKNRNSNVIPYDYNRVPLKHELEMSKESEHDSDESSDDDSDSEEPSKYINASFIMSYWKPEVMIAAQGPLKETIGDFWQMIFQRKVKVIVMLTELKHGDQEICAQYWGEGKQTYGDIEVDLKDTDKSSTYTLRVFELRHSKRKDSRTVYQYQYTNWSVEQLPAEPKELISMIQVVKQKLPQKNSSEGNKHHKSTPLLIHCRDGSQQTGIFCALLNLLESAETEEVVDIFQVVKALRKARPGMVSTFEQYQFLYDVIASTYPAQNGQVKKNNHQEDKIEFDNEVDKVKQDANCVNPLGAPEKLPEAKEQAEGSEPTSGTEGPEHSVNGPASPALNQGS
The experiment in a line: Inhibition of CD45 (unknown origin) assessed as p-nitrophenyl phosphate conversion to p-nitrophenol after 10 mins by spectrophotometric analysis. In outline:
as §1

For assay [8], the target named is T3, Tyrosine-protein phosphatase non-receptor type 1. The experiment in a line: Reversible inhibition of recombinant full length PTP1B (unknown origin) assessed as p-nitrophenyl phosphate conversion to p-nitrophenol after 10 mins by spectrophotometric analysis. In outline:
as §2

Assay [9] has as its target T5, Tyrosine-protein phosphatase non-receptor type 2 (Homo sapiens) (UniProt P17706).
T5 sequence (whole entry): T1 sequence (P17706 whole entry)
The experiment in a line: Inhibition of TCPTP (unknown origin) assessed as p-nitrophenyl phosphate conversion to p-nitrophenol by spectrophotometric analysis. Particulars: TDE = time-dependent effect.

Assay [10] has as its target T6, Tyrosine-protein phosphatase non-receptor type 1 (Homo sapiens) (UniProt P18031).
T6 sequence (whole entry): T3 sequence (P18031 whole entry)
Description: Inhibition of recombinant full length PTP1B (unknown origin) assessed as p-nitrophenyl phosphate conversion to p-nitrophenol by spectrophotometric analysis. To be noted: TDE = time-dependent effect. Summed up: as §2

The species named for assay [11] is Homo sapiens. Description: Selectivity ratio of IC50 for CD45 (unknown origin) to IC50 for recombinant full length PTP1B (unknown origin).
Assay [12] is filed under the species Homo sapiens. The experiment in a line: Selectivity ratio of IC50 for TCPTP (unknown origin) to IC50 for recombinant full length PTP1B (unknown origin).
Assay [13] addresses T6, Tyrosine-protein phosphatase non-receptor type 1 (Homo sapiens). Particulars: 50 uM.
The target is the same in assay [14]. Description: Inhibition of recombinant full length PTP1B (unknown origin) assessed as p-nitrophenyl phosphate conversion to p-nitrophenol up to 20 uM after 10 mins by spectrophotometric analysis. In outline: as §2
Assay [15] deals with T3, Tyrosine-protein phosphatase non-receptor type 1. Description: Competitive inhibition of recombinant full length PTP1B (unknown origin) assessed as p-nitrophenyl phosphate conversion to p-nitrophenol by Lineweaver-Burk plot analysis.

The source made the active and inactive calls. The calls are words filed in the database; no cut-off is given here.

Chain of Receptor-type tyrosine-protein phosphatase F (P10586 whole entry): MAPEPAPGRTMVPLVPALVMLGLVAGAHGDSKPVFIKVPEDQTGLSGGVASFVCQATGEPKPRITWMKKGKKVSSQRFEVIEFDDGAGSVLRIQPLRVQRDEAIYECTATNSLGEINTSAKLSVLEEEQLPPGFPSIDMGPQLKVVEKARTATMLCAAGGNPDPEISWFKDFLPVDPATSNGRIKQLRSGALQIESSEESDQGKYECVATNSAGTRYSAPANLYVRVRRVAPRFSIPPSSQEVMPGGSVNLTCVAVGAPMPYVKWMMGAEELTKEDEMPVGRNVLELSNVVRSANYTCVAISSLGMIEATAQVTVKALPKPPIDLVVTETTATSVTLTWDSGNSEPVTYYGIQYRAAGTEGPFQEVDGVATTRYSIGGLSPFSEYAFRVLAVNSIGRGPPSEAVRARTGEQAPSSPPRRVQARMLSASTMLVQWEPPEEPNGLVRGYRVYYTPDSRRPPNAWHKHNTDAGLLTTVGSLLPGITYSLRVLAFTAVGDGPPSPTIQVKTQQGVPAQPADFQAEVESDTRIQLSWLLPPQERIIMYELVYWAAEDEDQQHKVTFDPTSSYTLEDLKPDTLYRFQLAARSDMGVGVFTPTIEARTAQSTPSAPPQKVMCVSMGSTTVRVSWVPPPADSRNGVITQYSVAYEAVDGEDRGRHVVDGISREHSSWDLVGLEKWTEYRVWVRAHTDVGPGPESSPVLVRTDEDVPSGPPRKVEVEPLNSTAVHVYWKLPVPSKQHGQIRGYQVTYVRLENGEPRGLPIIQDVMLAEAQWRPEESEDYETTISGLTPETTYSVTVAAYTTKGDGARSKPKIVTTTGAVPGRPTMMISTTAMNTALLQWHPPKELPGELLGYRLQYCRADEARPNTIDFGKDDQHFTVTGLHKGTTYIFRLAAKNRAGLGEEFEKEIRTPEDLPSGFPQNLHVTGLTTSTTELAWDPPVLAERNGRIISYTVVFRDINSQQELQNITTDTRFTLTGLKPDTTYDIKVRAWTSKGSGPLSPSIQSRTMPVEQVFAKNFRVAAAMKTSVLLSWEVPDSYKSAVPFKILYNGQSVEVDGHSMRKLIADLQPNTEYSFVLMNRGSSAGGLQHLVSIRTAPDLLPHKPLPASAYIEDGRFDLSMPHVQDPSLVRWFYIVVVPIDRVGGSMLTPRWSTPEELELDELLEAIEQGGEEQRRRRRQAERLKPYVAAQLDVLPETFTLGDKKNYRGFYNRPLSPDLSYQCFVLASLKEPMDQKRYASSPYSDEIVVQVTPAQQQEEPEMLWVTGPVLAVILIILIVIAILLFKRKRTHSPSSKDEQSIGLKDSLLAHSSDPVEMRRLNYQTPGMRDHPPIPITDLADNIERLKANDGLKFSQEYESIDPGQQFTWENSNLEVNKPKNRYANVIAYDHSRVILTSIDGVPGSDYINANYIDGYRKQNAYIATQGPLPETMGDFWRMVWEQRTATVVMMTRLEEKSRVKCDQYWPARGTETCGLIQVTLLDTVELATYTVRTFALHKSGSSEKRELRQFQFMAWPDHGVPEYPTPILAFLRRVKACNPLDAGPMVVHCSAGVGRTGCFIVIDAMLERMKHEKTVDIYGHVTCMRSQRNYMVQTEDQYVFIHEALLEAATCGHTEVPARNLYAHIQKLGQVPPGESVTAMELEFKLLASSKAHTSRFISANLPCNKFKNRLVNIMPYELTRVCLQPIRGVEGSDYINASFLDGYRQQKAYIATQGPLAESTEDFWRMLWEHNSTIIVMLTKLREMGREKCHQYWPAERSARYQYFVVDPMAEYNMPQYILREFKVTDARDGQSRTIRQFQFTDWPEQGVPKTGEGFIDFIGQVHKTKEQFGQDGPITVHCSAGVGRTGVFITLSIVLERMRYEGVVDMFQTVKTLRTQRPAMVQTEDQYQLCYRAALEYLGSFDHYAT

As to `CCCOc1c2cccc1Cc1cc(C(O)(P(=O)(O)O)P(=O)(O)O)cc(c1O)Cc1cccc(c1OCCC)Cc1cc(C(O)(P(=O)(O)O)P(=O)(O)O)cc(c1O)C2`, the IC50 (usually the concentration that inhibits the measured activity by half) in assay [1] was 22 µM; in assay [2], greater than 100 µM; in assay [3], 9.2 µM; in assay [4], 12 µM; in assay [5], 8.3 µM; in assay [6], 7.3 µM. Moreover, the IC50 in assay [7] was 59 µM.

For the compound `CCCOc1c2cccc1Cc1cc(C(O)(P(=O)(O)O)P(=O)(O)O)cc(c1O)Cc1cccc(c1OCCC)Cc1cccc(c1O)C2`, the concentration for half-maximal inhibition (IC50) is 27 µM in assay [1]; no less than 100 µM in assay [2]; 3.4 µM in assay [3]; 18 µM in assay [4]; 1.9 µM in [5]; 4.1 µM in [6]. Also, the IC50 in [7] worked out at 8.4 µM. The Ki (commonly the dissociation constant of the complex between target and ligand, obtained from inhibition or displacement) in assay [8] worked out at 0.68 µM. Further, the inhibition result in assay [9] and in assay [10] was “tde” in each case. In addition, the Ratio IC50 in [11] was 4; in assay [12], 14.

As to `NCCCC(O)(P(=O)(O)O)P(=O)(O)O`, in [13], the inhibition entry is “inactive”.

On to `CCCOc1c2cccc1Cc1cc(C(P(=O)(O)O)P(=O)(O)O)cc(c1O)Cc1cccc(c1OCCC)Cc1cc(C(P(=O)(O)O)P(=O)(O)O)cc(c1O)C2`, for which the IC50 in assay [1] was 4.9 µM; in assay [2] it was greater than 100 µM; in assay [3], 2.6 µM; in assay [5], 2.5 µM; in assay [6] it was 3.9 µM; in assay [7], 22 µM.

`CCCOc1c2cccc1Cc1cccc(c1O)Cc1cccc(c1OCCC)Cc1cccc(c1O)C2`: in assay [14], the inhibition entry was “inactive”.

In the case of `CCCOc1c2cccc1Cc1cc(C(P(=O)(O)O)P(=O)(O)O)cc(c1O)Cc1cccc(c1OCCC)Cc1cccc(c1O)C2`, the IC50 was 9.3 µM in [1]; greater than 100 µM in [2]; 1.8 µM in assay [3]; 13 µM in assay [4]; 1.2 µM in assay [5]; 3.7 µM in [6]. Moreover, the IC50 in [7] stood at 5.7 µM. Moreover, the Ki amounted to 0.74 µM in assay [8] and 0.98 µM in assay [15]. Moreover, the inhibition result in [9] and in [10] was “tde” each time. For the same compound, the values for the Ratio IC50 in assay [11] and in assay [12] were 4 and 8, respectively.
